# Source: ChEMBL document CHEMBL1143565, “Pyrido[2,3-d]pyrimidin-7-ones as specific inhibitors of cyclin-dependent kinase 4” (J Med Chem, 2005)
# Biological target: Cyclin-dependent kinase 1/cyclin B (Homo sapiens, UniProt P06493)
# Assay: Inhibition of [32P]ATP binding to Cyclin dependent kinase 1-cyclin B
# Assay type: protein-complex assay
# In short: (§1)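 Human recombinant Cdk–cyclin holoenzymes expressed in insect cells via baculovirus. Each reaction held 20 ng enzyme, 1 µg GST-retinoblastoma substrate and inhibitor dilutions in 20 mM Tris pH 7.4, 50 mM NaCl, 1 mM DTT, 10 mM MgCl2. Started with [32P]ATP (0.25 µCi), at 25 µM for Cdk4 or 12 µM for Cdk2/E, Cdk2/A and Cdc2/B. Ran 15 min at 25 °C. Stopped with TCA and precipitated ≥1 h at 4 °C.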
row,Structure (SMILES),IC50 [nM]
1,Cc1cc(=O)n(C2CCCC2)c2nc(Nc3ccc(N4CCN(CCO)CC4)cc3)ncc12,> 5000
2,O=c1ccc2cnc(Nc3ccc(N4CCC(CCCO)CC4)cc3)nc2n1C1CCCC1,> 5000
3,CCOC(=O)c1c(C)c2cnc(Nc3ccc(N4CCNCC4)cc3)nc2n(C2CCCC2)c1=O,> 5000
4,Cc1c(C)c2cnc(Nc3ccc(N4CCNCC4)cc3)nc2n(C2CCCC2)c1=O,> 5000
5,Cc1c(Br)c(=O)n(C2CCCC2)c2nc(Nc3ccc(N4CCNCC4)cc3)ncc12,2610
6,Cc1cc(=O)n(C2CCCC2)c2nc(Nc3ccc(N4CCN(C=O)CC4)cc3)ncc12,> 5000
7,Cc1c(F)c(=O)n(C2CCCC2)c2nc(Nc3ccc(N4CCNCC4)cc3)ncc12,> 5000
8,CC(=O)N1CCN(c2ccc(Nc3ncc4c(C)cc(=O)n(C5CCCC5)c4n3)cc2)CC1,> 5000
9,Cc1cc(=O)n(C2CCCC2)c2nc(Nc3ccc(N4CCOCC4)cc3)ncc12,1120
10,CCc1cc(=O)n(C2CCCC2)c2nc(Nc3ccc(N4CCNCC4)cc3)ncc12,> 5000
11,Cc1cc(=O)n(C2CCCC2)c2nc(Nc3ccc(N4C[C@@H](C)N[C@@H](C)C4)cc3)ncc12,> 5000
12,Cc1cc(=O)n(C(C)C)c2nc(Nc3ccc(N4CCNCC4)cc3)ncc12,> 5000
13,Cc1cc(=O)n(C2CCCC2)c2nc(Nc3ccc(N4CCNC(C)(C)C4)cc3)ncc12,> 5000

# Biological target: Cyclin-dependent kinase 4/cyclin D (Homo sapiens, UniProt P11802)
# Assay: (§2) Inhibition of [32P]ATP binding to Cyclin dependant kinase 4-cyclin D
# Assay type: protein-complex assay
# In short: as §1
row,Structure (SMILES),IC50 [nM]
1,Cc1cc(=O)n(C2CCCC2)c2nc(Nc3ccc(N4CCN(C(=O)OC(C)(C)C)CC4)cc3)ncc12,425
2,CN1CCN(c2ccc(Nc3ncc4ccc(=O)n(C5CCCC5)c4n3)cc2)CC1,7
3,Cc1cc(=O)n(C2CCCC2)c2nc(Nc3ccc(N4CCCCC4)cc3)ncc12,180
4,Cc1cc(=O)n(C2CCCC2)c2nc(Nc3ccc(N4CCN(CCO)CC4)cc3)ncc12,35
5,Cc1c(C)c2cnc(Nc3ccc(N4CCNCC4)cc3)nc2n(C2CCCC2)c1=O,165
6,Cc1cc(=O)n(C2CCCC2)c2nc(Nc3ccc(N4CCN(C=O)CC4)cc3)ncc12,161
7,Cc1c(F)c(=O)n(C2CCCC2)c2nc(Nc3ccc(N4CCNCC4)cc3)ncc12,30
8,CC(=O)N1CCN(c2ccc(Nc3ncc4c(C)cc(=O)n(C5CCCC5)c4n3)cc2)CC1,103
9,Cc1cc(=O)n(C2CCCC2)c2nc(Nc3ccc(N4CCOCC4)cc3)ncc12,116
10,CCc1cc(=O)n(C2CCCC2)c2nc(Nc3ccc(N4CCNCC4)cc3)ncc12,655
11,Cc1cc(=O)n(C2CCCC2)c2nc(Nc3ccc(N4C[C@@H](C)N[C@@H](C)C4)cc3)ncc12,240
12,Cc1cc(=O)n(C(C)C)c2nc(Nc3ccc(N4CCNCC4)cc3)ncc12,265
13,Cc1cc(=O)n(C2CCCC2)c2nc(Nc3ccc(N4CCNC(C)(C)C4)cc3)ncc12,65

# Biological target: Cyclin-dependent kinase 4/cyclin D (Homo sapiens, UniProt P11802+P24385+P30281+P30279)
# Assay: as §2
# Assay type: protein-complex assay
# In short: as §1
# Cyclin-dependent kinase 4/cyclin D (Homo sapiens, UniProt P11802+P24385+P30281+P30279), sequence (P11802 whole entry): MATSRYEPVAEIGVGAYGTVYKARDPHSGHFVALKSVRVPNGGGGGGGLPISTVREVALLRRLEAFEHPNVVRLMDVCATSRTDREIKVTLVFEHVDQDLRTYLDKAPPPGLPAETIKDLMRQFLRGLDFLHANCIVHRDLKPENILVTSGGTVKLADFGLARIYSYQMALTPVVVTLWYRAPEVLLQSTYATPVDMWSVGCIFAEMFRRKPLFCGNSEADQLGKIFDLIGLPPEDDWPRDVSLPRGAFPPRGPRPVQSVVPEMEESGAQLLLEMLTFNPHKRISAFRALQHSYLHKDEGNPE
# Cyclin-dependent kinase 4/cyclin D (Homo sapiens, UniProt P11802+P24385+P30281+P30279), sequence (P24385 whole entry): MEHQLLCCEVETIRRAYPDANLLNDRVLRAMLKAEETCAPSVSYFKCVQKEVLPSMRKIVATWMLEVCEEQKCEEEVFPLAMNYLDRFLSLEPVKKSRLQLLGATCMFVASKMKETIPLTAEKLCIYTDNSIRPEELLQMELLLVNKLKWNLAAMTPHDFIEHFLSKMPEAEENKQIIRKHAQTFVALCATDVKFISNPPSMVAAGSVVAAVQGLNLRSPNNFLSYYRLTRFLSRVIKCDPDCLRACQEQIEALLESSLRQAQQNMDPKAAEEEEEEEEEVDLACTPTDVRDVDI
# Cyclin-dependent kinase 4/cyclin D (Homo sapiens, UniProt P11802+P24385+P30281+P30279), sequence (P30281 whole entry): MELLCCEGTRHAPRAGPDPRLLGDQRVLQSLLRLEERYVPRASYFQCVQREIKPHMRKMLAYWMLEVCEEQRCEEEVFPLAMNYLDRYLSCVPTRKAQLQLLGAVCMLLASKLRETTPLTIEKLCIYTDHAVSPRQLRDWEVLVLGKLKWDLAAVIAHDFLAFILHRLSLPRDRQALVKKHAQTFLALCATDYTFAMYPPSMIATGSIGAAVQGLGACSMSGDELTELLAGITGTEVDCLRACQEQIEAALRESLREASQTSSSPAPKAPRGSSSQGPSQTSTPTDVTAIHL
# Cyclin-dependent kinase 4/cyclin D (Homo sapiens, UniProt P11802+P24385+P30281+P30279), sequence (P30279 whole entry): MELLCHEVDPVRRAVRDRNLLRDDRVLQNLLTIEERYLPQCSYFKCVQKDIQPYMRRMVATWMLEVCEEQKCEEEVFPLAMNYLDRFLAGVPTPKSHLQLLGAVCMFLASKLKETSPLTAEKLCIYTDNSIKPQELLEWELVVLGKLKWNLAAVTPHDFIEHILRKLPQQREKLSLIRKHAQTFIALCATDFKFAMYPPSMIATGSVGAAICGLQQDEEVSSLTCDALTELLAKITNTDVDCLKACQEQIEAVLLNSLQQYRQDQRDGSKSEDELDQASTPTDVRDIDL
row,Structure (SMILES),IC50 [nM]
1,CCOC(=O)c1c(C)c2cnc(Nc3ccc(N4CCNCC4)cc3)nc2n(C2CCCC2)c1=O,6

# Biological target: Cyclin-dependent kinase 2/cyclin A (Homo sapiens, UniProt P24941)
# Assay: (§3) Inhibition of [32P]ATP binding to Cyclin dependent kinase 2-cyclin A
# Assay type: protein-complex assay
# In short: (§4)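 Human recombinant Cdk–cyclin holoenzymes expressed in insect cells via baculovirus. Each reaction held 20 ng enzyme, 1 µg GST-retinoblastoma substrate and inhibitor dilutions in 20 mM Tris pH 7.4, 50 mM NaCl, 1 mM DTT, 10 mM MgCl2. Stopped with TCA and precipitated ≥1 h at 4 °C.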
row,Structure (SMILES),IC50 [nM]
1,Cc1cc(=O)n(C2CCCC2)c2nc(Nc3ccc(N4CCN(C(=O)OC(C)(C)C)CC4)cc3)ncc12,> 5000
2,CN1CCN(c2ccc(Nc3ncc4ccc(=O)n(C5CCCC5)c4n3)cc2)CC1,14
3,Cc1cc(=O)n(C2CCCC2)c2nc(Nc3ccc(N4CCCCC4)cc3)ncc12,> 5000
4,Cc1cc(=O)n(C2CCCC2)c2nc(Nc3ccc(N4CCN(CCO)CC4)cc3)ncc12,> 5000
5,CCOC(=O)c1c(C)c2cnc(Nc3ccc(N4CCNCC4)cc3)nc2n(C2CCCC2)c1=O,> 5000
6,Cc1cc(=O)n(C2CCCC2)c2nc(Nc3ccc(N4CCN(C=O)CC4)cc3)ncc12,> 5000
7,Cc1c(F)c(=O)n(C2CCCC2)c2nc(Nc3ccc(N4CCNCC4)cc3)ncc12,> 5000
8,CC(=O)N1CCN(c2ccc(Nc3ncc4c(C)cc(=O)n(C5CCCC5)c4n3)cc2)CC1,> 5000
9,Cc1cc(=O)n(C2CCCC2)c2nc(Nc3ccc(N4CCOCC4)cc3)ncc12,> 5000
10,CCc1cc(=O)n(C2CCCC2)c2nc(Nc3ccc(N4CCNCC4)cc3)ncc12,> 5000
11,Cc1cc(=O)n(C(C)C)c2nc(Nc3ccc(N4CCNCC4)cc3)ncc12,> 5000
12,Cc1cc(=O)n(C2CCCC2)c2nc(Nc3ccc(N4CCNC(C)(C)C4)cc3)ncc12,> 5000

# Biological target: Cyclin-dependent kinase 2/cyclin A (Homo sapiens, UniProt P24941+P20248+P78396)
# Assay: as §3
# Assay type: protein-complex assay
# In short: as §4
row,Structure (SMILES),IC50 [nM]
1,Cc1c(Br)c(=O)n(C2CCCC2)c2nc(Nc3ccc(N4CCNCC4)cc3)ncc12,439

# Biological target: Cyclin-dependent kinase 2/cyclin E (Homo sapiens, UniProt P24941)
# Assay: Inhibition of [32P]ATP binding to Cyclin dependent kinase 2-cyclin E
# Assay type: protein-complex assay
# In short: as §4
row,Structure (SMILES),IC50 [nM]
1,O=c1ccc2cnc(Nc3ccc(N4CCNCC4)cc3)nc2n1C1CCCC1,80
2,Cc1cc(=O)n(C2CCCC2)c2nc(Nc3ccc(N4CCN(C(=O)OC(C)(C)C)CC4)cc3)ncc12,> 5000
3,CN1CCN(c2ccc(Nc3ncc4ccc(=O)n(C5CCCC5)c4n3)cc2)CC1,39
4,Cc1cc(=O)n(C2CCCC2)c2nc(Nc3ccc(N4CCN(CCO)CC4)cc3)ncc12,> 5000
5,O=c1ccc2cnc(Nc3ccc(N4CCC(CCCO)CC4)cc3)nc2n1C1CCCC1,4550
6,CCOC(=O)c1c(C)c2cnc(Nc3ccc(N4CCNCC4)cc3)nc2n(C2CCCC2)c1=O,> 5000
7,Cc1c(C)c2cnc(Nc3ccc(N4CCNCC4)cc3)nc2n(C2CCCC2)c1=O,> 5000
8,Cc1c(Br)c(=O)n(C2CCCC2)c2nc(Nc3ccc(N4CCNCC4)cc3)ncc12,950
9,Cc1cc(=O)n(C2CCCC2)c2nc(Nc3ccc(N4CCN(C=O)CC4)cc3)ncc12,> 5000
10,Cc1c(F)c(=O)n(C2CCCC2)c2nc(Nc3ccc(N4CCNCC4)cc3)ncc12,> 5000
11,CC(=O)N1CCN(c2ccc(Nc3ncc4c(C)cc(=O)n(C5CCCC5)c4n3)cc2)CC1,> 5000
12,Cc1cc(=O)n(C2CCCC2)c2nc(Nc3ccc(N4CCOCC4)cc3)ncc12,> 5000
13,CCc1cc(=O)n(C2CCCC2)c2nc(Nc3ccc(N4CCNCC4)cc3)ncc12,> 5000
14,Cc1cc(=O)n(C2CCCC2)c2nc(Nc3ccc(N4C[C@@H](C)N[C@@H](C)C4)cc3)ncc12,> 5000
15,Cc1cc(=O)n(C(C)C)c2nc(Nc3ccc(N4CCNCC4)cc3)ncc12,> 5000
16,Cc1cc(=O)n(C2CCCC2)c2nc(Nc3ccc(N4CCNC(C)(C)C4)cc3)ncc12,> 5000
